Experimental data from ChEMBL document CHEMBL4382232, “Grayanane Diterpenoid Glucosides from the Leaves of Rhododendron micranthum and Their Bioactivities Evaluation” (2018).
Activity calls are given as the source filed them. The calls are words filed in the database; no cut-off is given here.

Assays:
HL-60 = assay: Cytotoxicity against human HL60 cells at 40 uM after 48 hrs by MTT assay; assay type: functional, cell-based
SMMC-7721 = assay: Cytotoxicity against human SMMC7721 cells at 40 uM after 48 hrs by MTT assay; assay type: functional, cell-based
[1] = target: T1, Tyrosine-protein phosphatase non-receptor type 1 (Homo sapiens) (UniProt P18031); assay: Inhibition of recombinant human PTP1B at 40 uM using pNPP as substrate preincubated for 10 mins followed by substrate addition and measured after 30 mins at 5 mins time interval for 30 mins
T1 sequence (whole entry): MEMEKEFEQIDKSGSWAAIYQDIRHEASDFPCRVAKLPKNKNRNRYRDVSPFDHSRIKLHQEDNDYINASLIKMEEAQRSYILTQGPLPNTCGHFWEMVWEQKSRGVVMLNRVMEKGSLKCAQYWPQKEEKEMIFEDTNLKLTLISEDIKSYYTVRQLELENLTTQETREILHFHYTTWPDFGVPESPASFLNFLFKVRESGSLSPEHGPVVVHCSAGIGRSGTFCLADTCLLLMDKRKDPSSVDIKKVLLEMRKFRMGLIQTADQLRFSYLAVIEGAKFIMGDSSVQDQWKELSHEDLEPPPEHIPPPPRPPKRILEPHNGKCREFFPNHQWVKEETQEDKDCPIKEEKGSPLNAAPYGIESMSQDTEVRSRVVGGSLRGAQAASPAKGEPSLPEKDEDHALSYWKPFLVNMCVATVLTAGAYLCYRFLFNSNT

Mus musculus = assay: Antinociceptive activity in Kunming mouse model of acetic-acid-induced writhing assessed as inhibition of writhing numbers at 5 mg/kg measured for 30 mins relative to control; assay type: functional; conditions: for inhibition in vivo at 5 mg/kg: 0.5 h
In short: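 Acetic-acid-induced writhing model in Kunming mice (10 per group); doses 0.2, 1.0 and 5.0 mg/kg; vehicle-treated and morphine positive-control groups; inhibition of writhing relative to vehicle; mean ± SEM; one-way ANOVA with Bonferroni test. Animal work approved by institutional ethics committee.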

RAW264.7 = assay: Anti-inflammatory activity in mouse RAW264.7 cells assessed as inhibition of LPS-induced NO production at 40 uM; assay type: functional, cell-based
MCF7 = assay: Cytotoxicity against human MCF7 cells at 40 uM after 48 hrs by MTT assay; assay type: functional, cell-based
A549 = assay: Cytotoxicity against human A549 cells at 40 uM after 48 hrs by MTT assay; assay type: functional, cell-based
SW480 = assay: Cytotoxicity against human SW480 cells at 40 uM after 48 hrs by MTT assay; assay type: functional, cell-based

| Structure (SMILES) | Activity (HL-60) | Activity (SMMC-7721) | inhibition [1] | inhibition in vivo at 5 mg/kg (Mus musculus) [%] | inhibition (RAW264.7) | Activity (MCF7) | Activity (A549) | Activity (SW480) | inhibition (Mus musculus) |
| --- | --- | --- | --- | --- | --- | --- | --- | --- | --- |
| CC1=C2CC[C@@H]3[C@@H](O)[C@@]2(C[C@@H](O)[C@@]2(O)[C@H]1C[C@H](O[C@@H]1O[C@H](CO)[C@@H](O)[C@H](O)[C@H]1O)C2(C)C)C[C@@]3(C)O | inactive | inactive | inactive | > 50 | inactive | inactive | inactive | inactive | – |
| C=C1[C@H]2C[C@H](O)C(C)(C)[C@]2(O)CC[C@@]23C[C@@](O)(CC[C@@H]12)[C@](C)(O[C@@H]1O[C@H](CO)[C@@H](O)[C@H](O)[C@H]1O)C3 | inactive | inactive | inactive | – | inactive | inactive | inactive | inactive | Active |
| C=C1[C@H]2C[C@H](O[C@@H]3O[C@H](CO)[C@@H](O)[C@H](O)[C@H]3O)C(C)(C)[C@@]2(O)[C@H](O)C[C@@]23C[C@@H](CC[C@@H]12)[C@](C)(O)C3 | inactive | inactive | inactive | – | inactive | inactive | inactive | inactive | inactive |
| C=C1[C@@H]2CC[C@@H]3C[C@]2(C[C@@]3(C)O)[C@H](O)[C@@H](O)[C@@]2(O)[C@H]1C[C@H](O[C@@H]1O[C@H](CO)[C@@H](O)[C@H](O)[C@H]1O)C2(C)C | inactive | inactive | inactive | – | inactive | inactive | inactive | inactive | – |
| C[C@H]1[C@@H]2C[C@H](O[C@@H]3O[C@H](CO)[C@@H](O)[C@H](O)[C@H]3O)C(C)(C)[C@]23O[C@]12CC[C@@H]1C[C@@]2(C[C@H]3O)C[C@@]1(C)O | inactive | inactive | inactive | – | inactive | inactive | inactive | inactive | Active |
| C=C1[C@H]2C[C@H](O)C(C)(C)[C@]2(O)CC[C@@]23C[C@@H](CC[C@@H]12)[C@](C)(O[C@@H]1O[C@H](CO)[C@@H](O)[C@H](O)[C@H]1O)C3 | inactive | inactive | inactive | – | inactive | inactive | inactive | inactive | inactive |
| C=C1[C@@H]2CC[C@@H]3[C@@H](OC(C)=O)[C@@]2(C[C@@H](O)[C@@]2(O)[C@H]1C[C@H](O)C2(C)C)C[C@@]3(C)O[C@@H]1O[C@H](CO)[C@@H](O)[C@H](O)[C@H]1O | inactive | inactive | inactive | > 50 | inactive | inactive | inactive | inactive | – |
| C=C1[C@@H]2CC[C@@H]3C[C@]2(C=C3C)C[C@@H](O)[C@@]2(O)[C@H]1C[C@H](O[C@@H]1O[C@H](CO)[C@@H](O)[C@H](O)[C@H]1O)C2(C)C | inactive | inactive | inactive | – | inactive | inactive | inactive | inactive | – |
| C=C1[C@H]2C[C@H](O[C@@H]3O[C@H](CO)[C@@H](O)[C@H](O)[C@H]3O)C(C)(C)[C@]2(O)CC[C@@]23C[C@@](O)(CC[C@@H]12)[C@](C)(O)C3 | inactive | inactive | inactive | – | inactive | inactive | inactive | inactive | – |
